Source: ChEMBL document CHEMBL3244060, “Methotrexate analogues. 8. Synthesis and biological evaluation of bisamide derivatives as potential prodrugs” (J Med Chem, 1977)
Converted amounts (≈) assume the structure as drawn. The source made the active and inactive calls. The calls are words filed in the database; no cut-off is given here.

How the values were obtained:
L1210 [1] = test: Antitumor activity against mouse L1210 cells allografted in mouse assessed as increase in life span at 15 to 525 mg/kg, ip qd administered every 3 days for 7 days; type: functional, organism-based
Method in brief: (§1)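 Mice inoculated ip with 10^5 L1210 cells on day 0. Test agents injected ip in 10% Tween 80 on days 1, 4 and 7; doses 15 to 525 mg/kg. Positive control given as disodium salt in aqueous solution. Test groups of 5, control groups of 10-15. Median survival scored; %ILS = 100 × (T − C)/C.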

Mus musculus = test: Toxicity in mouse allografted with mouse L1210 cells at 15 to 525 mg/kg, ip qd administered every 3 days for 7 days; type: organism-based; set-up: dose 15-525 mg/kg, route intraperitoneal; conditions: in vivo; method in brief: as §1
CCRF-CEM = test: Cytotoxicity against human CCRF-CEM cells assessed as growth inhibition; type: functional; conditions: read-out: ID50 (the source's name)
L1210 [2] = test: Antitumor activity against mouse L1210 cells allografted in mouse assessed as increase in life span at 7 mg/kg, sc administered daily up to death started on day 5 post tumor implantation relative to control; type: functional; conditions: 120 h, route subcutaneous
L1210 [3] = test: Antitumor activity against mouse L1210 cells allografted in mouse assessed as median survival time at 15 mg/kg, ip qd administered every 3 days for 7 days; type: functional; conditions: route intraperitoneal
Method in brief: (§2)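 Mice were inoculated ip with 10^5 L1210 leukemia cells on day 0. Dosing was ip on days 1, 4 and 7 in 10% Tween 80, with the methotrexate disodium salt in water, over 15–525 mg/kg. Survival was recorded in days as the range and median per group, with 5 treated and 10-15 untreated controls.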

L1210 [4] = test: Antitumor activity against mouse L1210 cells allografted in mouse assessed as increase in life span at 15 mg/kg, ip qd administered every 3 days for 7 days relative to control; type: functional; conditions: route intraperitoneal
Method in brief: (§3)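 L1210 cells (10^5) implanted ip in mice on day 0. Compounds given ip in 10% Tween 80 on days 1, 4 and 7, at doses from 15 to 525 mg/kg. Methotrexate was given as the disodium salt in aqueous solution. Groups had 5 treated and 10-15 control animals. %ILS = 100 × (T − C)/C, where T and C are median survival days of treated and control mice.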

L1210 [5] = test: Antitumor activity against mouse L1210 cells allografted in mouse assessed as increase in life span at 25 mg/kg, ip qd administered every 3 days for 7 days relative to control; type: functional; conditions: route intraperitoneal; method in brief: as §3
L1210 [6] = test: Antitumor activity against mouse L1210 cells allografted in mouse assessed as median survival time at 25 mg/kg, ip qd administered every 3 days for 7 days; type: functional; conditions: route intraperitoneal; method in brief: as §2
[7] = biological target: Dihydrofolate reductase (Lactobacillus casei) (UniProt P00381); test: Inhibition of methotrexate-resistant Lactobacillus casei ATCC 7469 dihydrofolate reductase; conditions: Lacticaseibacillus casei
Sequence of Dihydrofolate reductase (Lactobacillus casei) (P00381 whole entry): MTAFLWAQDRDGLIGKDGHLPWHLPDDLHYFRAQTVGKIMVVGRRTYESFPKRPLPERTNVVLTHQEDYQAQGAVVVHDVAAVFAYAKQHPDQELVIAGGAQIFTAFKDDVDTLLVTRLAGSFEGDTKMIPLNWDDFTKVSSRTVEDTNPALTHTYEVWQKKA

Serum = test: Prodrug conversion in rat whole serum assessed as formation of methotrexate measured after 1 hr by TLC analysis; type: ADME
Method in brief: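 Fresh rat serum 0.9 mL plus compound 0.006 g in 0.1 mL Me2SO, incubated at 37 °C with gentle shaking for up to 24 h. Cooled on ice, diluted 1.5-fold with methanol to precipitate protein, centrifuged. Supernatant run on fluorescent cellulose TLC developed with 0.5 M phosphate buffer pH 7.4 to detect parent compound and metabolites.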

Compound: CN(C)CCCNC(=O)CC[C@H](NC(=O)c1ccc(N(C)Cc2cnc3nc(N)nc(N)c3n2)cc1)C(=O)NCCCN(C)C
- Activity (L1210 [1]): inactive
- Activity (Mus musculus): Toxic

Compound: CN(Cc1cnc2nc(N)nc(N)c2n1)c1ccc(C(=O)N[C@@H](CCC(=O)NCCc2ccccc2)C(=O)NCCc2ccccc2)cc1
- IC50 (CCRF-CEM): > 10 mg/L

Compound: CCCCNC(=O)CC[C@H](NC(=O)c1ccc(N(C)Cc2cnc3nc(N)nc(N)c3n2)cc1)C(=O)NCCCC
- IC50 (CCRF-CEM): > 10 mg/L

Compound: Nc1nc(N)c2nc(CNc3ccc(C(=O)N[C@@H](CCC(=O)NCc4ccccc4)C(=O)NCc4ccccc4)cc3)cnc2n1
- ILS at 7 mg/kg (L1210 [2]): 30%

Compound: CN(Cc1cnc2nc(N)nc(N)c2n1)c1ccc(C(=O)N[C@@H](CCC(=O)[O-])C(=O)[O-])cc1.[Na+].[Na+] [METHOTREXATE SODIUM]
- MST (L1210 [3]): 15 days
- ILS at 15 mg/kg (L1210 [4]): 66%
- ILS at 25 mg/kg (L1210 [5]): 100%
- MST (L1210 [6]): 18 days

Compound: CCCCCCNC(=O)CC[C@H](NC(=O)c1ccc(N(C)Cc2cnc3nc(N)nc(N)c3n2)cc1)C(=O)NCCCCCC
- IC50 (CCRF-CEM): 10 mg/L (≈ 16.1 µM)

Compound: CCCCOC(=O)CC[C@H](NC(=O)c1ccc(N(C)Cc2cnc3nc(N)nc(N)c3n2)cc1)C(=O)OCCCC
- ID50 [7]: 5 ×10⁻⁷ M
- Drug metabolism (Serum): metabolite_detected
- IC50 (CCRF-CEM): 0.032 mg/L (≈ 0.0565 µM)

Compound: CN(Cc1cnc2nc(N)nc(N)c2n1)c1ccc(C(=O)N[C@@H](CCC(N)=O)C(N)=O)cc1
- IC50 (CCRF-CEM): > 10 mg/L

Compound: CCC(C)NC(=O)CC[C@H](NC(=O)c1ccc(N(C)Cc2cnc3nc(N)nc(N)c3n2)cc1)C(=O)NC(C)CC (stereo not given in full)
- IC50 (CCRF-CEM): > 10 mg/L
